These results are taken from ChEMBL document CHEMBL3352515, “Design, synthesis, antiviral and cytostatic activity of ω-(1H-1,2,3-triazol-1-yl)(polyhydroxy)alkylphosphonates as acyclic nucleotide analogues” (Bioorg Med Chem, 2014).

The IC50 is the concentration needed to halve the response being measured. In general, EC50 refers to the midpoint of the concentration-response curve. Usually CC50 stands for the concentration that lowers cell viability or growth by half.

In one series the test system is CCRF-CEM. In words: Cytostatic activity against human CEM cells assessed as inhibition of proliferation after 72 hrs by Coulter cell counting method. The series is classed as functional, cell-based. Put shortly: (§1)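 (5–7.5) × 10⁴ tumor cells per well were exposed to test compound at 37 °C in humidified CO₂. Incubation ran 48 h for L1210 and 72 h for CEM and HeLa. Cells were then counted in a Coulter counter. IC₅₀ is the concentration that inhibits cell proliferation by 50%.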

Series [1] can be described thus: Cytotoxicity against feline CRFK cells assessed as reduction in cell viability by MTS assay. Format: cell-based, Felis catus. The note with it: cat. Put shortly: (§2)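 Uninfected host cells were exposed to test compound, and viability was read by the colorimetric MTS assay. CC₅₀ is the concentration causing a 50% decrease in cell viability.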
In another series the test system is Human alphaherpesvirus 1. In words: Antiviral activity against HSV-1 infected in HEL cells assessed as inhibition of virus-induced cytopathogenicity. Format: functional, organism-based. The note with it: Human alphaherpesvirus 1, HEL. Put shortly: (§3)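 Confluent host-cell monolayers in 96-well plates were inoculated with 100 CCID₅₀ of virus while exposed to a range of test compound concentrations. Cytopathic effect was scored once it was complete in untreated infected controls. EC₅₀ is the concentration that reduces virus-induced cytopathogenicity by 50%.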
On the technique in general: Damage to the host cells serves as the signal in cytopathic effect assays.

The next series concerns Human alphaherpesvirus 2. In words: Antiviral activity against HSV-2 infected in HEL cells assessed as inhibition of virus-induced cytopathogenicity. Format: functional, organism-based. The note with it: Human alphaherpesvirus 2, HEL. An outline of the steps: as §3
The subject of the next series is Felid alphaherpesvirus 1. In words: Antiviral activity against Feline herpesvirus 1 infected in HEL cells assessed as inhibition of virus-induced cytopathogenicity. Format: functional, organism-based. The note with it: Felid alphaherpesvirus 1, HEL. An outline of the steps:
as §3

In a further series the test system is HeLa. The experiment in a line: Cytostatic activity against human HeLa cells assessed as inhibition of proliferation after 72 hrs by Coulter cell counting method. The series is classed as functional, cell-based. An outline of the steps:
as §1

A further series concerns L1210. The experiment in a line: Cytostatic activity against mouse L1210 cells assessed as inhibition of proliferation after 48 hrs by Coulter cell counting method. The series is classed as functional, cell-based. Particulars: L1210, 48 h. An outline of the steps: as §1
Series [2] relates to Human alphaherpesvirus 3. In words: Antiviral activity against Thymidine kinase-positive Varicella-zoster virus Oka infected in HEL assessed as reduction in virus plaque formation. The series is classed as functional, organism-based. The note with it: Human alphaherpesvirus 3, strain Oka vaccine. Put shortly: (§4)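 Confluent HEL fibroblast cultures were inoculated with 20 PFU of VZV together with varying compound concentrations. Plaque formation was recorded once complete in untreated infected controls. EC50 is the concentration that reduced viral plaque formation by 50%.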

For another series, the system named is Influenza A virus H3N2. The experiment in a line: Antiviral activity against Influenza A virus H3N2 infected in MDCK cells assessed as inhibition of virus-induced cytopathogenicity. Format: functional, organism-based. Put shortly: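 Confluent MDCK cell cultures were infected in the presence of varying compound concentrations. Cytopathicity was recorded once complete in untreated virus-infected controls, scored visually and by MTS colorimetric assay. EC50 is the concentration that reduced virus-induced cytopathogenicity by 50%.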

Series [3] is described as follows: Cytotoxicity against MDCK cells assessed as reduction in cell viability by MTS assay. The series is classed as cell-based, Canis lupus familiaris. Particulars: dog. Put shortly:
as §2

For series [4], the system named is Respiratory syncytial virus. In words: Antiviral activity against Respiratory syncytial virus infected in HeLa cells assessed as inhibition of virus-induced cytopathogenicity. Format: functional, organism-based. An outline of the steps:
as §3

For series [5], the system named is Human alphaherpesvirus 3. In words: Antiviral activity against Thymidine kinase-negative Varicella-zoster virus 07-1 infected in HEL assessed as reduction in virus plaque formation. The series is classed as functional, organism-based. Particulars: Human alphaherpesvirus 3, 07-1. An outline of the steps:
as §4

Series [6] relates to Vesicular stomatitis virus. In words: Antiviral activity against Vesicular stomatitis virus infected in HeLa cells assessed as inhibition of virus-induced cytopathogenicity. The series is classed as functional, organism-based. Put shortly:
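HeLa cell monolayers (confluent) were infected with 100 CCID50 of VSV in the presence of serial compound concentrations. Viral cytopathicity was read when complete in untreated infected controls. EC50 is the concentration that reduced virus-induced cytopathogenicity by 50%.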

Molecules are shown by their SMILES. Active and inactive are the calls of the source. No cut-off for these calls is given here.

As to `O=C(c1ccccc1)n1c(=O)c2ccccc2n(Cc2cn(C[C@H](OCc3ccccc3)[C@H](O)P(=O)(OCc3ccccc3)OCc3ccccc3)nn2)c1=O`, the IC50 in the series with CCRF-CEM amounted to 4.7 µM; in the series on HeLa, 5.1 µM; with L1210, 4.7 µM. In addition, the MCC in [1] is not below 4 µM. The EC50 with Human alphaherpesvirus 1 is 2.9 µM; with Human alphaherpesvirus 2, 4 µM; with Felid alphaherpesvirus 1, 4 µM.
Regarding `Cn1c(=O)c2c(nc(Cl)n2Cc2cn(C[C@H]3OC(C)(C)O[C@H]3[C@@H](O)P(=O)(OCc3ccccc3)OCc3ccccc3)nn2)n(C)c1=O`, the values for the IC50 in the series on CCRF-CEM, in the series on HeLa and with L1210 were 51 µM, 85 µM and 58 µM, respectively. In addition, the concentration for a half-maximal effect (EC50) in the series on Human alphaherpesvirus 3 [2] is 55.7 µM.
Turning to `Cc1cn(Cc2cn(C[C@H](OCc3ccccc3)[C@@H](O)P(=O)(OCc3ccccc3)OCc3ccccc3)nn2)c(=O)[nH]c1=O`, the half-maximal inhibitory concentration (IC50) in the series on CCRF-CEM, in the series on HeLa and in the series with L1210 was more than 200 µM each time. Besides, in the series with Influenza A virus H3N2, the EC50 came to 20 µM. The cytotoxic concentration (CC50) in [3] is more than 100 µM. Also, in series [3], the MCC was more than 100 µM.
For `O=c1cnn(Cc2cn(C[C@H](OCc3ccccc3)[C@@H](O)P(=O)(OCc3ccccc3)OCc3ccccc3)nn2)c(=O)[nH]1`, the half-inhibitory concentration (IC50) in the series on CCRF-CEM is 71 µM; with HeLa it was 64 µM; in the series on L1210, 78 µM. In addition, the inhibition entry in [4] and in [6] was “inactive” throughout. The EC50 in the series with Human alphaherpesvirus 3 [2] came to 63.7 µM; in the series with Human alphaherpesvirus 3 [5], 70 µM.
